Experimental data as given in ChEMBL document CHEMBL1143468, “Novel 3,4-diarylpyrazolines as potent cannabinoid CB1 receptor antagonists with lower lipophilicity” (Bioorg Med Chem Lett, 2005).

Tests used:
[1] = target: Cannabinoid receptor 2 (Homo sapiens, UniProt P34972); assay: Displacement of specific CP-55940 binding in CHO cells stably transfected with human cannabinoid receptor 2; format: cell-based
[2] = target: Cannabinoid receptor 1 (Homo sapiens, UniProt P21554); assay: biochemical; format: cell-based, CHO
Sequence of Cannabinoid receptor 1 (P21554 whole entry): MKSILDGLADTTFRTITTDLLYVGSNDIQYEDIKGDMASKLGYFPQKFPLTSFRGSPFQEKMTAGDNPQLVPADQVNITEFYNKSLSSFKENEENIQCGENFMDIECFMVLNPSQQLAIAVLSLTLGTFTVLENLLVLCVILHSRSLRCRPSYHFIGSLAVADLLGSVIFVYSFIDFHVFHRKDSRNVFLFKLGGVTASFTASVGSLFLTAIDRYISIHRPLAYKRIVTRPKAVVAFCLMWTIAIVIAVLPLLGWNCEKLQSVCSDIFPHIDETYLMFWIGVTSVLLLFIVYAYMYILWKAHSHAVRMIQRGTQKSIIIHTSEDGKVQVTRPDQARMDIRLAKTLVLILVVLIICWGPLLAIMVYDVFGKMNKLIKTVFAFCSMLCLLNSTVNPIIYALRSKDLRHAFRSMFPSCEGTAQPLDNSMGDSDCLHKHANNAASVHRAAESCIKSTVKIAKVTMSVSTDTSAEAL

[3] = Partition coefficient (logP) (HPLC); format: physicochemical; conditions: octanol/water
Summary of the method: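 logP was measured with a validated reverse-phase HPLC method.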

[4] = target: P-glycoprotein (ABCB1) (Homo sapiens, UniProt P08183); assay: P-glycoprotein-based membrane transport factor, expressed as the ratio of the bottom to top transport and top to bottom transport; conditions: not told
Sequence of P-glycoprotein (ABCB1) (P08183 whole entry): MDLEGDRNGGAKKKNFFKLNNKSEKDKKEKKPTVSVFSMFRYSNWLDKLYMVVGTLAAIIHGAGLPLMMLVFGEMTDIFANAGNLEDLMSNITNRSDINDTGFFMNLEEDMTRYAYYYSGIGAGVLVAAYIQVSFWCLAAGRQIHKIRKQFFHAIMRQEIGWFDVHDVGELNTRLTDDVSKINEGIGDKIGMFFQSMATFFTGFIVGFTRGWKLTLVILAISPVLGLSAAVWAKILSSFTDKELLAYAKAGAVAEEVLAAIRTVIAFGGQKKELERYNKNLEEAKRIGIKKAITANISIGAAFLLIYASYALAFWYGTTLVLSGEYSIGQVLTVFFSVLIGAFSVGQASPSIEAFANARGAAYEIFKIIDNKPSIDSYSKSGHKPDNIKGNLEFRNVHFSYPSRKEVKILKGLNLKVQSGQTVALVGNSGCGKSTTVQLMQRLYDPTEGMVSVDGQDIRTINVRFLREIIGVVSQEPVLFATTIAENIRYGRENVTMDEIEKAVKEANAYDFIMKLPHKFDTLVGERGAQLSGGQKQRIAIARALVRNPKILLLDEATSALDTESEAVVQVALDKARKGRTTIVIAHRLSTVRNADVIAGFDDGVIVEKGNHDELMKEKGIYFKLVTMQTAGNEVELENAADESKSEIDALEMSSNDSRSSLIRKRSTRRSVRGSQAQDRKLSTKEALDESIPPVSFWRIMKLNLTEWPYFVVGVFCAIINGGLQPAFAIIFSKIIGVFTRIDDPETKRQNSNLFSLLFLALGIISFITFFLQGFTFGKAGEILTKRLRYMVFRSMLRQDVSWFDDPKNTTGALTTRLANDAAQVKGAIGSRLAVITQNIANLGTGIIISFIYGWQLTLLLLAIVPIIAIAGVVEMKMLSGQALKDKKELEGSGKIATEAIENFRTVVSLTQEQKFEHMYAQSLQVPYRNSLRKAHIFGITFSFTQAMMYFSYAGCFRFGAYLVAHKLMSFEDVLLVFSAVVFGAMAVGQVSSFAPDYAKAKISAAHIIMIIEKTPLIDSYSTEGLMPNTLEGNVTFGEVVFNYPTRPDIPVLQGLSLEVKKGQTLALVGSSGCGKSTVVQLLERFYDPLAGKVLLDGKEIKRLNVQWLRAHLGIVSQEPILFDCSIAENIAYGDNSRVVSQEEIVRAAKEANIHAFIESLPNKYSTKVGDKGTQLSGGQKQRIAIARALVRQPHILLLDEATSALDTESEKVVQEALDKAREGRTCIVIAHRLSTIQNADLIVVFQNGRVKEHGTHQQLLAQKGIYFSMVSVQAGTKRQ

[5] = system: Rattus norvegicus; assay: Antagonism of CP-55940 induced hypotension in rat expressed as effective dose upon peroral administration; conditions: po
[6] = system: Mus musculus; assay: Antagonism of WIN-55212-2 induced hypothermia in mice expressed as least effective dose upon peroral administration; format: functional

Sequence of Cannabinoid receptor 2 (P34972 whole entry): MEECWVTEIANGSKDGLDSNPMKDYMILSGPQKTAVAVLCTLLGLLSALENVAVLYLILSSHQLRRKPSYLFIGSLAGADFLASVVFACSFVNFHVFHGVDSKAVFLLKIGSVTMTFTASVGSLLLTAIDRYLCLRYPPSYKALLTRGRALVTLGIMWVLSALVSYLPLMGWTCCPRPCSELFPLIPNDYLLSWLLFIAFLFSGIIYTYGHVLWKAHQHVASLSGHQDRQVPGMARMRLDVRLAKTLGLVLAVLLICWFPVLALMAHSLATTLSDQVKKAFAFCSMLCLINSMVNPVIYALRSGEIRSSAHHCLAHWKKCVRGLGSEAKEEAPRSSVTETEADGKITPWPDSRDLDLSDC

| Ki [2] | SMILES | Ki [1] | logP [3] | efflux ratio [4] | ED50 [5] | LED [6] |
| --- | --- | --- | --- | --- | --- | --- |
| 60 nM | CCN(CC)S(=O)(=O)N=C(NC(C)C)N1CC(c2ccccc2)C(c2ccc(Cl)cc2)=N1 (stereo not drawn) | 2750 nM | – | – | – | – |
| 832 nM | CN=C(NS(=O)(=O)N1CCS(=O)(=O)CC1)N1CC(c2ccccc2)C(c2ccc(Cl)cc2)=N1 (stereo not drawn) | – | – | – | – | – |
| 117 nM | CCN(C)S(=O)(=O)NC(=NC)N1CC(c2ccccc2)C(c2ccc(Cl)cc2)=N1 (stereo not drawn) | 1870 nM | – | – | – | – |
| – | CNC(=NS(=O)(=O)N1CCCCC1)N1CC(c2ccccc2)C(c2ccc(Cl)cc2)=N1 (stereo not drawn) | 1320 nM | – | – | – | – |
| 155 nM | CN/C(=N\S(=O)(=O)N1CCCCCC1)N1CC(c2ccccc2)C(c2ccc(Cl)cc2)=N1 (stereo not drawn) | 1030 nM | – | – | – | – |
| – | C/N=C(\NS(=O)(=O)N(C)C)N1CC(c2ccccc2)C(c2ccc(Cl)cc2)=N1 (stereo not drawn) | 3830 nM | – | – | – | – |
| 231 nM | CN=C(NS(=O)(=O)N1CCCC1)N1CC(c2ccccc2)C(c2ccc(Cl)cc2)=N1 (stereo not drawn) | 1600 nM | – | – | – | – |
| – | CN/C(=N\S(=O)(=O)N1CCCCC1)N1C[C@H](c2ccccc2)C(c2ccc(Cl)cc2)=N1 | – | 4.8 | 1.4 | 8 mg/kg | 10 mg/kg |
| – | C/N=C(\NS(=O)(=O)N1CCOCC1)N1CC(c2ccccc2)C(c2ccc(Cl)cc2)=N1 (stereo not drawn) | 5370 nM | 3.8 | – | 27 mg/kg | 3 mg/kg |
| – | Cc1c(C(=O)NN2CCCCC2)nn(-c2ccc(Cl)cc2Cl)c1-c1ccc(Cl)cc1 [RIMONABANT] | – | – | – | 3.2 mg/kg | 3 mg/kg |
| 24 nM | C/N=C(\NS(=O)(=O)N1CCSCC1)N1CC(c2ccccc2)C(c2ccc(Cl)cc2)=N1 (stereo not drawn) | 3530 nM | – | – | – | – |
| – | CN/C(=N\S(=O)(=O)c1ccc(Cl)cc1)N1C[C@H](c2ccccc2)C(c2ccc(Cl)cc2)=N1 [IBIPINABANT] | – | 5.1 | – | 5.5 mg/kg | 3 mg/kg |

| SMILES | Ki [2] | Ki [1] | logP [3] | efflux ratio [4] | ED50 [5] | LED [6] |
| --- | --- | --- | --- | --- | --- | --- |
| CCN(CC)S(=O)(=O)NC(=NC)N1CC(c2cccnc2)C(c2ccc(Cl)cc2)=N1 (stereo not drawn) | 141 nM | 9080 nM | 3.2 | 3.4 | > 30 mg/kg | – |
| CCN(CC)S(=O)(=O)N/C(=N\C)N1CC(c2ccccc2)C(c2ccc(Cl)cc2)=N1 (stereo not drawn) | 30 nM | 3270 nM | 4.8 | 1.5 | 20 mg/kg | 3 mg/kg |
| CC/N=C(\NS(=O)(=O)N(CC)CC)N1CC(c2ccccc2)C(c2ccc(Cl)cc2)=N1 (stereo not drawn) | 209 nM | 2860 nM | – | – | – | – |
| C/N=C(\NS(=O)(=O)N(C)C(C)C)N1CC(c2ccccc2)C(c2ccc(Cl)cc2)=N1 (stereo not drawn) | 32 nM | 1130 nM | – | – | – | – |
| CNC(=NS(=O)(=O)N1CCCCCCC1)N1CC(c2ccccc2)C(c2ccc(Cl)cc2)=N1 (stereo not drawn) | 125 nM | 2580 nM | – | – | – | – |
